Data taken from ChEMBL document CHEMBL1151981, “Bioactive pyridine-N-oxide disulfides from Allium stipitatum” (J Nat Prod, 2009).
Converted amounts (≈) assume the structure as drawn. The source made the active and inactive calls. The rule behind the calls is not given here.

Assays:
[1] = test system: Mycolicibacterium fortuitum; assay: Antibacterial activity against Mycobacterium fortuitum after 72 hrs; assay type: functional
Procedure, shortened: (§1)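 Fast-growing mycobacteria obtained from NCTC; cultures grown on Columbia blood agar with 7% defibrinated horse blood at 37 °C for 72 h before MIC determination. Ethambutol and isoniazid served as positive controls.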

[2] = test system: Mycolicibacterium smegmatis; assay: Antibacterial activity against Mycobacterium smegmatis after 72 hrs; assay type: functional; procedure, shortened: as §1
Mycolicibacterium phlei = assay: Antibacterial activity against Mycobacterium phlei after 72 hrs; assay type: functional; procedure, shortened: as §1
Staphylococcus aureus [3] = assay: Antibacterial activity against Staphylococcus aureus SA1199B overexpressing NorA efflux pump after 72 hrs; assay type: functional
Staphylococcus aureus [4] = assay: Antibacterial activity against tetracycline-effluxing Staphylococcus aureus XU212 after 72 hrs; assay type: functional; details: XU212, 72 h
Procedure, shortened: (§2)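 S. aureus strains tested in a MIC assay; norfloxacin and oxacillin used as positive controls.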

Staphylococcus aureus [5] = assay: Antibacterial activity against Staphylococcus aureus EMRSA15 after 72 hrs; assay type: functional; details: EMRSA15, 72 h; procedure, shortened: as §2
[6] = test system: Mycolicibacterium smegmatis; assay: Antibacterial activity against Mycobacterium smegmatis mc2 2700 after 72 hrs; assay type: functional; details: mc2 2700, 72 h
[7] = test system: Mycobacterium tuberculosis; assay: Antibacterial activity against Mycobacterium tuberculosis H37Rv ATCC 27294 assessed as decrease in viable bacterial counts at 1.25 ug/ml after 7 days by spot-culture growth inhibition assay; assay type: functional
[8] = test system: Mycobacterium tuberculosis; assay: Antibacterial activity against Mycobacterium tuberculosis H37Rv ATCC 27294 assessed as decrease in viable bacterial counts at 0.01 to 5 ug/ml after 14 days by spot-culture growth inhibition assay; assay type: functional, organism-based
Procedure, shortened: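 Mid-exponential cultures (BCG rotated in 7H9/ADC/Tween 80; H37Rv standing in 7H9/OADC/Tween 80) diluted to 10³ cells/mL. 5 µL spotted onto 7H10 agar with 10% OADC containing compound at 0.01, 0.1, 0.5, 1 and 5 µg/mL. Incubated at 37 °C for 14 days. MIC taken as lowest concentration with no growth; no-compound well as growth control.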

[9] = test system: Mycolicibacterium smegmatis; assay: Inhibition of fatty acid biosynthesis in Mycobacterium smegmatis assessed as inhibition of [14C]acetate incorporation into soluble lipid at 30 ug/ml treated 2 hrs before [14C]acetate addition measured after 2 hrs of [14C]acetate infusion by whole-cell assay; assay type: functional, organism-based
Procedure, shortened: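 Replicating M. smegmatis whole cells exposed to compound at 30 µg/mL for 2 h, then [1-14C]acetate added for a further 2 h. Soluble lipids (mostly fatty acids) extracted and counts per minute compared with untreated control.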

[10] = test system: Mycobacterium tuberculosis; assay: Effect on trxB2 RNA expression in Mycobacterium tuberculosis H37Rv ATCC 27294 at 2 to 10 ug/ml after 6 hrs by microarray analysis; assay type: functional, organism-based
Procedure, shortened: (§3)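 H37Rv grown in 7H9 with 0.2% glycerol, 0.5% BSA fraction V, 0.05% Tween 80, 0.08% NaCl and 0.2% glucose to OD650 0.3. Treated with 2, 5 or 10 µg/mL compound, or matching DMSO, for 6 h. RNA isolated, labelled cDNA hybridised to microarrays. Predictive genes found by class prediction analysis.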

[11] = test system: Mycobacterium tuberculosis; assay: Effect on trxC RNA expression in Mycobacterium tuberculosis H37Rv ATCC 27294 at 2 to 10 ug/ml after 6 hrs by microarray analysis; assay type: functional, organism-based; procedure, shortened: as §3
[12] = test system: Mycobacterium tuberculosis; assay: Upregulation of clpB RNA expression in Mycobacterium tuberculosis H37Rv ATCC 27294 at 2 to 10 ug/ml after 6 hrs by microarray analysis; assay type: functional, organism-based; procedure, shortened: as §3
[13] = test system: Mycobacterium tuberculosis; assay: Upregulation of sigH RNA expression in Mycobacterium tuberculosis H37Rv ATCC 27294 at 2 to 10 ug/ml after 6 hrs by microarray analysis; assay type: functional, organism-based; procedure, shortened: as §3
[14] = test system: Mycobacterium tuberculosis; assay: Upregulation of dnaJ RNA expression in Mycobacterium tuberculosis H37Rv ATCC 27294 at 2 to 10 ug/ml after 6 hrs by microarray analysis; assay type: functional, organism-based; procedure, shortened: as §3
[15] = test system: Mycobacterium tuberculosis; assay: Upregulation of dnaK RNA expression in Mycobacterium tuberculosis H37Rv ATCC 27294 at 2 to 10 ug/ml after 6 hrs by microarray analysis; assay type: functional, organism-based; procedure, shortened: as §3
[16] = test system: Mycobacterium tuberculosis; assay: Upregulation of hsp RNA expression in Mycobacterium tuberculosis H37Rv ATCC 27294 at 2 to 10 ug/ml after 6 hrs by microarray analysis; assay type: functional, organism-based; procedure, shortened: as §3
[17] = test system: Mycobacterium tuberculosis; assay: Upregulation of Rv0331 RNA expression in Mycobacterium tuberculosis H37Rv ATCC 27294 at 2 to 10 ug/ml after 6 hrs by microarray analysis; assay type: functional, organism-based; procedure, shortened: as §3
[18] = test system: Mycobacterium tuberculosis; assay: Upregulation of Rv3463 RNA expression in Mycobacterium tuberculosis H37Rv ATCC 27294 at 2 to 10 ug/ml after 6 hrs by microarray analysis; assay type: functional, organism-based; procedure, shortened: as §3
[19] = test system: Mycobacterium tuberculosis; assay: Upregulation of Rv3054c RNA expression in Mycobacterium tuberculosis H37Rv ATCC 27294 at 2 to 10 ug/ml after 6 hrs by microarray analysis; assay type: functional, organism-based; procedure, shortened: as §3
[20] = test system: Mycobacterium tuberculosis; assay: Upregulation of Rv1334 RNA expression in Mycobacterium tuberculosis H37Rv ATCC 27294 at 2 to 10 ug/ml after 6 hrs by microarray analysis; assay type: functional, organism-based; procedure, shortened: as §3
[21] = test system: Mycobacterium tuberculosis; assay: Upregulation of Rv1335 RNA expression in Mycobacterium tuberculosis H37Rv ATCC 27294 at 2 to 10 ug/ml after 6 hrs by microarray analysis; assay type: functional, organism-based; procedure, shortened: as §3
Mus musculus [22] = assay: Toxicity in C57BL/6 mouse assessed as lethality at 300 mg/kg administered as single dose via oral gavage for 3 days measured 2 days after final dose; assay type: organism-based; parameters: dose 300 mg/kg, route oral; details: in vivo, 48 h
Procedure, shortened: (§4)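 Female C57BL/6 mice, three per dose, got a single oral gavage dose of 30, 100 or 300 mg/kg. Observed at 4 and 6 h after dosing, then twice daily for 1 week. The tabulated data describe 3-day dosing.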

Mus musculus [23] = assay: Toxicity in C57BL/6 mouse assessed as lethality at 300 mg/kg administered as single dose via oral gavage for 3 days measured 3 days after final dose; assay type: organism-based; parameters: dose 300 mg/kg, route oral; details: in vivo, 72 h; procedure, shortened: as §4
Mus musculus [24] = assay: Toxicity in C57BL/6 mouse assessed as transient lethargy at 100 mg/kg administered as single dose via oral gavage for 3 days measured 3 days after final dose; assay type: organism-based; parameters: dose 100 mg/kg, route oral; details: in vivo, 72 h
Mus musculus [25] = assay: Toxicity in C57BL/6 mouse assessed as adverse effect at 30 mg/kg administered as single dose via oral gavage for 3 days measured after 3 days post final dose; assay type: organism-based; parameters: dose 30 mg/kg, route oral; details: in vivo, 72 h
[26] = Toxicity in C57BL/6 mouse assessed as maximum tolerated dose administered as single dose via oral gavage for 3 days measured 4 hrs after final dose; assay type: organism-based; details: in vivo; procedure, shortened: as §4
[27] = Toxicity in C57BL/6 mouse assessed as maximum tolerated dose administered as single dose via oral gavage for 3 days measured 6 hrs after final dose; assay type: organism-based; details: in vivo; procedure, shortened: as §4
[28] = Toxicity in C57BL/6 mouse assessed as maximum tolerated dose administered as single dose via oral gavage for 3 days measured twice daily for 1 week after final dose; assay type: organism-based; details: in vivo; procedure, shortened: as §4
[29] = test system: Mycobacterium tuberculosis; assay: Antibacterial activity against Mycobacterium tuberculosis infected in GKO C57BL/6 mouse assessed as bacterial number in lung at 30 mg/kg/day administered 14 days postinfection via oral gavage for nine consecutive days measured on day 24 postinfection; assay type: functional
Procedure, shortened: (§5)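 Female GKO C57BL/6 mice, 8–10 weeks old, infected by low-dose aerosol with M. tuberculosis Erdman (50–100 CFU uptake confirmed day 1). Daily oral gavage in 0.5% methyl cellulose from day 14 for nine consecutive days; isoniazid given at 25 mg/kg/day. Five mice per group, with untreated and pretreatment controls. Lung and spleen CFU log-transformed; one-way ANOVA with Tukey test.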

[30] = test system: Mycobacterium tuberculosis; assay: Antibacterial activity against Mycobacterium tuberculosis infected in GKO C57BL/6 mouse assessed as bacterial number in spleen at 30 mg/kg/day administered 14 days postinfection via oral gavage for nine consecutive days measured on day 24 postinfection; assay type: functional; procedure, shortened: as §5
MCF7 = assay: Cytotoxicity against human MCF7 cells after 96 hrs by sulforhodamine B assay; assay type: functional, cell-based; details: MCF7, 96 h
Procedure, shortened: (§6)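 SRB assay. Cells seeded at 4000/well in DMEM and allowed to attach overnight at 37 °C, 5% CO2. Exposed in quadruplicate to freshly made compound, 0.1–25 µM, for 96 h. Fixed with ice-cold 10% TCA for 30 min, stained with 0.4% SRB in 1% acetic acid for 15 min. Absorbance read at 540 nm as % of untreated control; IC50 derived from means.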

A549 = assay: Cytotoxicity against human A549 cells after 96 hrs by sulforhodamine B assay; assay type: functional, cell-based; details: A549, 96 h; procedure, shortened: as §6
HT-29 = assay: Cytotoxicity against human HT-29 cells after 96 hrs by sulforhodamine B assay; assay type: functional, cell-based; details: HT-29, 96 h; procedure, shortened: as §6
[31] = Cytotoxicity against human WI38 cells after 96 hrs by sulforhodamine B assay; assay type: cell-based; details: WI-38, 96 h; procedure, shortened: as §6
[32] = test system: Mycobacterium tuberculosis; assay: Antibacterial activity against Mycobacterium tuberculosis infected in GKO C57BL/6 mouse assessed as bacterial number in lung at 25 mg/kg/day administered 14 days postinfection via oral gavage for nine consecutive days measured on day 24 postinfection; assay type: functional; procedure, shortened: as §5
[33] = test system: Mycobacterium tuberculosis; assay: Antibacterial activity against Mycobacterium tuberculosis infected in GKO C57BL/6 mouse assessed as bacterial number in spleen at 25 mg/kg/day administered 14 days postinfection via oral gavage for nine consecutive days measured on day 24 postinfection; assay type: functional; procedure, shortened: as §5

Compound: CSSc1ccccn1
- MIC [1]: 8 µg/mL (≈ 50.9 µM)
- MIC [2]: 8 µg/mL (≈ 50.9 µM)
- MIC (Mycolicibacterium phlei): 16 µg/mL (≈ 102 µM)
- MIC (Staphylococcus aureus [3]): 2 µg/mL (≈ 12.7 µM)
- MIC (Staphylococcus aureus [4]): 4 µg/mL (≈ 25.4 µM)
- MIC (Staphylococcus aureus [5]): 2 µg/mL (≈ 12.7 µM)

Compound: CCn1cc(C(=O)O)c(=O)c2cc(F)c(N3CCNCC3)cc21 [NORFLOXACIN]
- MIC (Staphylococcus aureus [3]): 32 µg/mL (≈ 100 µM)
- MIC (Staphylococcus aureus [4]): 16 µg/mL (≈ 50.1 µM)
- MIC (Staphylococcus aureus [5]): 0.5 µg/mL (≈ 1.57 µM)

Compound: CSSc1ccc2ccccc2n1
- MIC [1]: 4 µg/mL (≈ 19.3 µM)
- MIC [2]: 8 µg/mL (≈ 38.6 µM)
- MIC (Mycolicibacterium phlei): 8 µg/mL (≈ 38.6 µM)
- MIC (Staphylococcus aureus [3]): 4 µg/mL (≈ 19.3 µM)
- MIC (Staphylococcus aureus [4]): 4 µg/mL (≈ 19.3 µM)
- MIC (Staphylococcus aureus [5]): 4 µg/mL (≈ 19.3 µM)

Compound: CSSc1cccc[n+]1[O-]
- MIC [1]: 8 µg/mL (≈ 46.2 µM)
- MIC [2]: 8 µg/mL (≈ 46.2 µM)
- MIC [6]: 8 µg/mL (≈ 46.2 µM)
- MIC (Mycolicibacterium phlei): 2 µg/mL (≈ 11.5 µM)
- MIC (Staphylococcus aureus [3]): 2 µg/mL (≈ 11.5 µM)
- MIC (Staphylococcus aureus [4]): 1 µg/mL (≈ 5.77 µM)
- MIC (Staphylococcus aureus [5]): 0.5 µg/mL (≈ 2.89 µM)
- Activity [7]: 99%
- Activity [8]: Active
- inhibition [9]: Active
- Activity [10]: Active
- Activity [11]: Active
- Activity [12]: Active
- Activity [13]: Active
- Activity [14]: Active
- Activity [15]: Active
- Activity [16]: Active
- Activity [17]: Active
- Activity [18]: Active
- Activity [19]: Active
- Activity [20]: Active
- Activity [21]: Active
- Activity (Mus musculus [22]): Toxic
- Activity (Mus musculus [23]): Toxic
- Activity (Mus musculus [24]): Toxic
- Activity (Mus musculus [25]): Non-toxic
- MTD at 4 h [26]: 30 mg/kg
- MTD at 6 h [27]: 30 mg/kg
- MTD at 168 h [28]: 30 mg/kg
- log10cfu [29]: 8.17
- log10cfu [30]: 6.17
- IC50 (MCF7): 350 nM
- IC50 (A549): 220 nM
- IC50 (HT-29): 1840 nM
- IC50 [31]: 800 nM

Compound: Cc1onc(-c2ccccc2)c1C(=O)N[C@@H]1C(=O)N2[C@@H]1SC(C)(C)[C@@H]2C(=O)O [OXACILLIN]
- MIC (Staphylococcus aureus [3]): 0.25 µg/mL (≈ 0.623 µM)
- MIC (Staphylococcus aureus [4]): 128 µg/mL (≈ 319 µM)
- MIC (Staphylococcus aureus [5]): 32 µg/mL (≈ 79.7 µM)

Compound: NNC(=O)c1ccncc1 [ISONIAZID]
- MIC [1]: 0.25 µg/mL (≈ 1.82 µM)
- MIC [2]: 0.25 µg/mL (≈ 1.82 µM)
- MIC (Mycolicibacterium phlei): 128 µg/mL (≈ 933 µM)
- log10cfu [32]: 5.33
- log10cfu [33]: 2.16

Compound: CSSc1cccs1
- MIC [1]: > 128 µg/mL
- MIC [2]: 64 µg/mL (≈ 394 µM)
- MIC (Mycolicibacterium phlei): > 128 µg/mL
- MIC (Staphylococcus aureus [3]): 128 µg/mL (≈ 789 µM)
- MIC (Staphylococcus aureus [4]): > 128 µg/mL
- MIC (Staphylococcus aureus [5]): > 128 µg/mL
